Columns and labels:
Safety and tolerability = format: in vivo, human
How it was run: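 Patients had advanced solid tumours and ECOG PS 0–1. AEs were graded by NCI CTCAE v4.03 and monitored from the first dose of any study drug until 30–40 days after the last dose. The safety population was all patients receiving at least one pevonedistat dose.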

[1] = test system: multidrug resistance protein 1 (MDR1)/P‐glycoprotein (P‐gp); conditions: in vitro, ref data on file; cited from earlier work
[2] = Pevonedistat 8 mg m^−2 + fluconazole (n = 13)
[3] = Pevonedistat 8 mg m^−2 + itraconazole (n = 13)
[4] = Pevonedistat 15 mg m^−2 + itraconazole (n = 6)
[5] = Pevonedistat 20 mg m^−2 + itraconazole (n = 19)
[6] = Pevonedistat + itraconazole, total (n = 38)
[7] = across all study groups, N = 51

## NS(=O)(=O)OC[C@@H]1C[C@@H](n2ccc3c(N[C@H]4CCc5ccccc54)ncnc32)C[C@@H]1O [Pevonedistat]
Safety and tolerability; N = 51
  Patients who discontinued study treatment due to AEs: 12%
Safety and tolerability; [2]
  Abdominal pain, patients with AE: 1 (8) n (%)
  Anaemia, patients with AE: 3 (23) n (%)
  Asthenia, patients with AE: 3 (23) n (%)
  Constipation, patients with AE: 3 (23) n (%)
  Cough, patients with AE: 2 (15) n (%)
  Decreased appetite, patients with AE: 4 (31) n (%)
  Dehydration, patients with AE: 1 (8) n (%)
  Diarrhoea, patients with AE: 0 n (%)
  Dizziness, patients with AE: 1 (8) n (%)
  Dyspnoea, patients with AE: 2 (15) n (%)
  Fatigue, patients with AE: 3 (23) n (%)
  Headache, patients with AE: 3 (23) n (%)
  Hypokalaemia, patients with AE: 0 n (%)
  Hyponatraemia, patients with AE: 2 (15) n (%)
  Nausea, patients with AE: 3 (23) n (%)
  Vomiting, patients with AE: 3 (23) n (%)
Safety and tolerability; [3]
  Abdominal pain, patients with AE: 3 (23) n (%)
  Anaemia, patients with AE: 3 (23) n (%)
  Asthenia, patients with AE: 2 (15) n (%)
  Constipation, patients with AE: 2 (15) n (%)
  Cough, patients with AE: 4 (31) n (%)
  Decreased appetite, patients with AE: 3 (23) n (%)
  Dehydration, patients with AE: 3 (23) n (%)
  Diarrhoea, patients with AE: 4 (31) n (%)
  Dizziness, patients with AE: 2 (15) n (%)
  Dyspnoea, patients with AE: 1 (8) n (%)
  Fatigue, patients with AE: 3 (23) n (%)
  Headache, patients with AE: 0 n (%)
  Hypokalaemia, patients with AE: 2 (15) n (%)
  Hyponatraemia, patients with AE: 1 (8) n (%)
  Nausea, patients with AE: 1 (8) n (%)
  Vomiting, patients with AE: 2 (15) n (%)
Safety and tolerability; [4]
  Abdominal pain, patients with AE: 1 (17) n (%)
  Anaemia, patients with AE: 2 (33) n (%)
  Asthenia, patients with AE: 0 n (%)
  Constipation, patients with AE: 0 n (%)
  Cough, patients with AE: 0 n (%)
  Decreased appetite, patients with AE: 1 (17) n (%)
  Dehydration, patients with AE: 2 (33) n (%)
  Diarrhoea, patients with AE: 1 (17) n (%)
  Dizziness, patients with AE: 1 (17) n (%)
  Dyspnoea, patients with AE: 2 (33) n (%)
  Fatigue, patients with AE: 1 (17) n (%)
  Headache, patients with AE: 0 n (%)
  Hypokalaemia, patients with AE: 2 (33) n (%)
  Hyponatraemia, patients with AE: 1 (17) n (%)
  Nausea, patients with AE: 0 n (%)
  Vomiting, patients with AE: 1 (17) n (%)
Safety and tolerability; [5]
  Abdominal pain, patients with AE: 2 (11) n (%)
  Anaemia, patients with AE: 6 (32) n (%)
  Asthenia, patients with AE: 2 (11) n (%)
  Constipation, patients with AE: 3 (16) n (%)
  Cough, patients with AE: 1 (5) n (%)
  Decreased appetite, patients with AE: 4 (21) n (%)
  Dehydration, patients with AE: 2 (11) n (%)
  Diarrhoea, patients with AE: 6 (32) n (%)
  Dizziness, patients with AE: 4 (21) n (%)
  Dyspnoea, patients with AE: 3 (16) n (%)
  Fatigue, patients with AE: 8 (42) n (%)
  Headache, patients with AE: 6 (32) n (%)
  Hypokalaemia, patients with AE: 3 (16) n (%)
  Hyponatraemia, patients with AE: 2 (11) n (%)
  Nausea, patients with AE: 2 (11) n (%)
  Vomiting, patients with AE: 6 (32) n (%)
Safety and tolerability; [6]
  Abdominal pain, patients with AE: 6 (16) n (%)
  Anaemia, patients with AE: 11 (29) n (%)
  Asthenia, patients with AE: 4 (11) n (%)
  Constipation, patients with AE: 5 (13) n (%)
  Cough, patients with AE: 5 (13) n (%)
  Decreased appetite, patients with AE: 8 (21) n (%)
  Dehydration, patients with AE: 7 (18) n (%)
  Diarrhoea, patients with AE: 11 (29) n (%)
  Dizziness, patients with AE: 7 (18) n (%)
  Dyspnoea, patients with AE: 6 (16) n (%)
  Fatigue, patients with AE: 12 (32) n (%)
  Headache, patients with AE: 6 (16) n (%)
  Hypokalaemia, patients with AE: 7 (18) n (%)
  Hyponatraemia, patients with AE: 4 (11) n (%)
  Nausea, patients with AE: 3 (8) n (%)
  Vomiting, patients with AE: 9 (24) n (%)
Safety and tolerability; Total (N = 51)
  Abdominal pain, patients with AE: 7 (14) n (%)
  Anaemia, patients with AE: 14 (27) n (%)
  Asthenia, patients with AE: 7 (14) n (%)
  Constipation, patients with AE: 8 (16) n (%)
  Cough, patients with AE: 7 (14) n (%)
  Decreased appetite, patients with AE: 12 (24) n (%)
  Dehydration, patients with AE: 8 (16) n (%)
  Diarrhoea, patients with AE: 11 (22) n (%)
  Dizziness, patients with AE: 8 (16) n (%)
  Dyspnoea, patients with AE: 8 (16) n (%)
  Fatigue, patients with AE: 15 (29) n (%)
  Headache, patients with AE: 9 (18) n (%)
  Hypokalaemia, patients with AE: 7 (14) n (%)
  Hyponatraemia, patients with AE: 6 (12) n (%)
  Nausea, patients with AE: 6 (12) n (%)
  Vomiting, patients with AE: 12 (24) n (%)
Safety and tolerability; [7]
  Drug‐related AE: anaemia, patients: 6%
  Drug‐related AE: decreased appetite, patients: 6%
  Drug‐related AE: diarrhoea, patients: 10%
  Drug‐related AE: fatigue, patients: 6%
  Drug‐related AE: increased AST, patients: 6%
  Drug‐related AE: nausea, patients: 8%
  Drug‐related AE: pruritus, patients: 6%
  Drug‐related AE: vomiting, patients: 12%
Safety and tolerability; safety population, N = 51
  Patients who died during Part A (not related to study drug): 14%
  Patients who experienced at least one drug‐related AE: 55%
  Patients with at least one grade ≥3 AE: 43%
  Patients with serious AEs (not deemed drug‐related): 25%
Safety and tolerability; safety population, N = 51, all study groups
  Patients who experienced at least one AE: 98%
[1]
  Substrate of MDR1/P‐gp: substrate

Reference: paper PMC6595297 (British Journal of Clinical Pharmacology, 2019)
